In experiment [1] the test system is HEK293. In words: Effect on Wnt/[…] reporter pathway in HEK293 cells expressing super(8X)TOPFlash reporter assessed as luciferase activity in presence of Wnt-3a. As to conditions: Homo sapiens. The class given is functional, cell-based. The gist of the method: (§1)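 HEK293 cells transfected with Super(8X)TOPFlash reporter plus renilla control; 24 h post-transfection, compound added over a dose range with or without Wnt-3a conditioned medium (1:1 vol/vol to growth medium); firefly luciferase read 36 h later, normalized to renilla; error bars SD.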

Experiment [2] has as its system HEK293. In words: Effect on Wnt/[…] reporter pathway in HEK293 cells expressing super(8X)TOPFlash reporter plasmid assessed as luciferase activity. Format: functional, Homo sapiens. The gist of the method: as §1
The subject of experiment [3] is HEK293. In words: Effect on Wnt/[…] reporter pathway in HEK293 cells expressing super(8X)TOPFlash reporter assessed as luciferase activity at 2.5 uM in presence of Wnt-3a. The class given is functional, Homo sapiens. The gist of the method:
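HEK293 cells (20,000/well) reverse-transfected with Super(8X)TOPFlash and pTK-RL (Fugene6), 24 h at 37°C; compound 2.5 μM plus Wnt-3a conditioned medium (1:1 vol/vol) added; Dual-Glo luciferase read 36 h later, fold activation normalized to renilla; mean of three independent data points.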

The subject of experiment [4] is HEK293. In words: Effect on Wnt/[…] reporter pathway in HEK293 cells expressing super(8X)TOPFlash reporter plasmid assessed as luciferase activity in presence of recombinant Wnt-3a. The class given is functional, cell-based. The conditions noted are these: Homo sapiens.
In experiment [5] the test system is HEK293. In words: Effect on Wnt/[…] reporter pathway in HEK293 cells expressing superFOPFlash reporter plasmid assessed as luciferase activity at 0.11 to 25 uM in presence of Wnt-3a. The class given is functional, cell-based. As to conditions: Homo sapiens, 0.011 to 25 uM, in the assay text read “0.011 to 25 uM” for “0.11 to 25 uM”. The gist of the method:
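SuperFOPFlash reporter (mutated β-catenin/TCF sites) transfected into HEK293 cells; compound 0.011–25 μM given with Wnt-3a conditioned medium 24 h after transfection; luciferase read after 36 h, normalized to renilla.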

In experiment [6] the test system is HEK293. In words: Induction of Wnt-3a-induced Axin2 gene expression in HEK293 cells in presence of Wnt-3a. The class given is functional, cell-based. The conditions noted are these: Homo sapiens.
Experiment [7] has as its system HEK293. In words: Induction of Wnt-3a-induced DKK1 gene expression in HEK293 cells in presence of Wnt-3a. Format: functional, cell-based. As to conditions: Homo sapiens.
Experiment [8] is described as follows: Activation of Wnt/[…] pathway in Xenopus embryos assessed as full axis formation at 10 uM in presence of XWnt-8 RNA after 24 hrs. The class given is functional. The gist of the method: (§2)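 XWnt-8 RNA (0.5 pg) co-injected with 10 nL of 10 μM compound (or 10 nL water) into one ventral blastomere at 16- to 32-cell stage; embryos kept 24 h, then scored for partial versus full double axis formation.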

Experiment [9] in a line: Activation of Wnt/[…] pathway in Xenopus embryos assessed as partial double axis formation at 10 uM in presence of XWnt-8 RNA after 24 hrs. The class given is functional. The gist of the method: as §2
The target of experiment [10] is ADP-ribosylation factor 6 (Mus musculus) (UniProt P62331). In words: Inhibition of ADP-ribosylation factor 6 activity in mouse NIH3T3 cells assessed as increase in endogenous ARF6-GTP level at 1 uM relative to control. Format: cell-based.
Chain of ADP-ribosylation factor 6 (Mus musculus) (P62331 whole entry): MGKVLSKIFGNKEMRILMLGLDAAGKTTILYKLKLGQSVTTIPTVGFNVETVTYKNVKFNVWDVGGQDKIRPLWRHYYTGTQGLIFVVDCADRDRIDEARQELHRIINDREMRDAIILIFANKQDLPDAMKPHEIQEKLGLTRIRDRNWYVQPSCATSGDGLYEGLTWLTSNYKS
For experiment [11] the target is unchanged. In words: Inhibition of ADP-ribosylation factor 6 activity in mouse NIH3T3 cells assessed as increase in endogenous ARF6-GTP level at 2.5 uM relative to control. Format: cell-based.
Experiment [12] has as its system MDA-MB-231. In words: Inhibition of migration of AMAP1 expressing human MDA-MB-231 cells. The class given is functional, cell-based. The gist of the method:
(§3)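 Modified Boyden chambers, filter underside coated with 5 μg/cm² Matrigel; MDA-MB-231 cells (5,000/well) seeded upper chamber in RPMI1640 with 0.5% BSA plus compound, lower chamber DMEM with 10% FBS; after 12 h, cells on lower side counted by microscopy versus DMSO.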

Experiment [13] concerns MDA-MB-231. In words: Inhibition of migration of AMAP1 expressing human MDA-MB-231 cells at 2.5 uM relative to control. More on the design: scale not given: the % may be the effect or the level left. Format: functional. The procedure, abridged:
as §3

Experiment [14] deals with ADP-ribosylation factor GTPase-activating protein 1, ARFGAP1 (Homo sapiens) (UniProt Q8N6T3). In words: Binding affinity to purified ARFGAP1 by surface plasmon resonance analysis. (In general: Surface plasmon resonance follows binding to a sensor surface in real time, without labels.)
Chain of ADP-ribosylation factor GTPase-activating protein 1, ARFGAP1 (Homo sapiens) (Q8N6T3 whole entry, looked up): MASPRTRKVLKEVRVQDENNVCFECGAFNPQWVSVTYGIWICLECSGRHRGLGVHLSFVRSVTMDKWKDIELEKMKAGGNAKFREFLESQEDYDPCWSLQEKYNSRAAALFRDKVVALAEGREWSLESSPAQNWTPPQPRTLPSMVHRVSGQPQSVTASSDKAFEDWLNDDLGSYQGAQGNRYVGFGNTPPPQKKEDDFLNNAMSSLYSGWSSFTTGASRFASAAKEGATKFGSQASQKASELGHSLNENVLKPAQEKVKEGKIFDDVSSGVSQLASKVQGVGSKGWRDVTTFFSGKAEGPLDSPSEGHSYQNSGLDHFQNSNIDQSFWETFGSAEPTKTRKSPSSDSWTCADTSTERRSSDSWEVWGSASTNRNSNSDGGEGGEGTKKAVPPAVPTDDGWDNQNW
Experiment [15] concerns HEK293. In words: Reduction of super(8X)TOPFlash reporter activity in HEK293 cells at 0.25 uM in presence of Wnt-3a conditional medium relative to control. The class given is functional, Homo sapiens. More on the design: scale not given: the % may be the effect or the level left. The procedure, abridged:
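HEK293 cells carrying the Super(8X)TOPFlash luciferase reporter, treated at 0.25 μM in Wnt-3a conditioned medium; reporter luciferase activity compared with DMSO-treated control cells under the same Wnt-3a stimulation.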

Structures are written as SMILES. The source made the active and inactive calls. The rule behind the calls is not given here.

Regarding `OC[C@H](Cc1ccccc1)Nc1nc(Oc2cccc3ccccc23)nc2c1ncn2Cc1ccc(-c2ccccc2)cc1`, in the experiment with HEK293 [1], the EC50 was 4600 nM.
On the same count and under the same terms, next, `[N-]=[N+]=Nc1ccc(C[C@@H](CO)Nc2nc(Oc3ccc4c(c3)CCC4)nc3c2ncn3Cc2ccc(-c3ccccc3)cc2)cc1`: 600 nM.
On the same count and under the same terms, next, `OC[C@H](Cc1ccccc1)Nc1nc(NCc2ccc3c(c2)OCO3)nc2c1ncn2Cc1ccc(-c2ccccc2)cc1`: greater than 7100 nM.
On the same count and under the same terms, the same measure for `FC(F)(F)c1ccc(Cn2cnc3c(NCCc4ccccc4)nc(Oc4ccc5c(c4)CCC5)nc32)cc1`: greater than 7100 nM; for `OC[C@H](Cc1ccccc1)Nc1nc(Oc2ccc3c(c2)CCC3)nc2c1ncn2Cc1ccccc1`: greater than 7100 nM; for `OC[C@H](Cc1ccccc1)Nc1nc(Nc2cccc3ccccc23)nc2c1ncn2Cc1ccc(-c2ccccc2)cc1`: greater than 7100 nM.
On to `OC[C@H](Cc1ccccc1)Nc1nc(Oc2ccc3c(c2)CCC3)nc2c1ncn2Cc1ccc(-c2ccccc2)cc1`, for which the EC50 with HEK293 [1] was determined as 500 nM. The Activity in the experiment on HEK293 [2] is 2; in the experiment with HEK293 [3] it was 200; in [8], 20.9%; in experiment [9], 30.2%; in the experiment on MDA-MB-231 [12], “Dose-dependent effect”; with MDA-MB-231 [13], 80%. Moreover, the result (in the experiment on HEK293 [4]; with HEK293 [6]; with HEK293 [7]; in experiment [10]; in experiment [11]) was Active. Moreover, the result with HEK293 [5] was inactive. In [14], this compound returned an equilibrium dissociation constant (Kd) of 620 nM.
In the case of `CC1(C)Cc2cc(Oc3nc(NCc4ccccc4)c4ncn(Cc5ccc(-c6ccccc6)cc5)c4n3)ccc2O1`, the EC50 with HEK293 [1] turned out to be 1700 nM.
With `O=[N+]([O-])c1ccc(-c2ccc(Cn3cnc4c(N[C@H](CO)Cc5ccccc5)nc(Oc5ccc6c(c5)CCC6)nc43)cc2)cc1`, the concentration for a half-maximal effect (EC50) with HEK293 [1] was 1500 nM.
The same measure, in the same setting: the same measure for `O=[N+]([O-])c1ccc(C[C@@H](CO)Nc2nc(Oc3ccc4c(c3)CCC4)nc3c2ncn3Cc2ccc(-c3ccccc3)cc2)cc1`: 400 nM.
With `OC[C@H](Cc1ccccc1)Nc1nc(Oc2cccc(-c3ccccc3)c2)nc2c1ncn2Cc1ccc(-c2ccccc2)cc1`, in the experiment on HEK293 [1], the EC50 stood at 3100 nM.
Regarding `C[C@H]1CCC/C=C/[C@@H]2C[C@H](O)C[C@H]2[C@H](O)/C=C/C(=O)O1` [BREFELDIN A], the Activity in the experiment on HEK293 [15] is reported as 50%.
On to `OC[C@@H](Cc1ccccc1)Nc1nc(Oc2ccc3c(c2)CCC3)nc2c1ncn2Cc1ccc(-c2ccccc2)cc1`, for which the EC50 with HEK293 [1] is greater than 7100 nM.

What is called EC50 is the concentration needed to bring the measured effect to its halfway point. One may read the Kd as the free concentration of one partner at which half of the binding sites on the other are occupied at equilibrium, for simple one-to-one binding.
